In ChEMBL document CHEMBL4033786, “Discovery of Novel 1-Cyclopentenyl-3-phenylureas as Selective, Brain Penetrant, and Orally Bioavailable CXCR2 Antagonists” (J Med Chem, 2018):

Assays:
[1] = molecular target: T1, C-C chemokine receptor type 9 (Homo sapiens, UniProt P51686); assay: Agonist activity at CCR9 (unknown origin)
Outline: (§1)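 β-arrestin assays run in both agonist and antagonist modes across a panel of 18 CXC and CC chemokine receptors.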

[2] = molecular target: T2, C-C chemokine receptor type 8 (Homo sapiens, UniProt P51685); assay: Antagonist activity at CCR8 (unknown origin); outline: as §1
Blood = assay: Dose normalized AUC (0 to 7 hrs) in Han-Wistar SOA rat model blood at 2 mg/kg administered via oral gavage by UPLC/MS/MS analysis; format: ADME, organism-based; details: in vivo
Outline: (§2)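 Male Han-Wistar rats were given 2 mg/kg by oral gavage as a suspension in DMSO:1% methylcellulose (1:99). Blood (cardiac puncture, EDTA-K2, under isoflurane) and brains were collected at 0.25–7 h. Brain was homogenised in 3-fold PBS, samples were protein-precipitated and quantified by UPLC/MS/MS.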

[3] = molecular target: T3, C-X-C chemokine receptor type 6 (Homo sapiens, UniProt O00574); assay: Antagonist activity at CXCR6 (unknown origin); outline: as §1
[4] = Cmax in Wistar rat at 2.41 mg/kg, po measured up to 4 hrs post dose; format: ADME, organism-based; parameters: dose 2.41 mg/kg, route oral; details: in vivo
Chemerin-like receptor 1 [5] = molecular target: T4, Chemerin-like receptor 1 (Homo sapiens, UniProt Q99788); assay: Agonist activity at CMKLR1 (unknown origin); outline: as §1
[6] = Ratio of brain dose normalized AUC (0 to 7 hrs) to […] dose normalized AUC (0 to 7 hrs), Kp of the compound in Han-Wistar SOA rat model at 2 mg/kg administered via oral gavage by UPLC/MS/MS analysis; format: ADME, organism-based
Outline: (§3)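 Male Han-Wistar rats given a single 2 mg/kg oral gavage as a suspension in DMSO:1% methylcellulose (1:99). Blood was taken by cardiac puncture under isoflurane at 0.25–7 h, diluted 1:3 with water, and brains were homogenized in 3-fold PBS. Samples were extracted by acetonitrile protein precipitation and quantified by UPLC/MS/MS. Kp = brain DNAUC0-7h/blood DNAUC0-7h; Kp,uu = Kp×Fu,br/Fu,bl.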

[7] = Fraction unbound in Han-Wistar SOA rat model blood at 2 mg/kg administered via oral gavage by UPLC/MS/MS analysis; format: ADME, organism-based
[8] = Clearance in dog blood at 0.85 mg/kg, iv measured up to 4 hrs post dose; format: ADME, organism-based, Canis lupus familiaris
Chemerin-like receptor 1 [9] = molecular target: T4, Chemerin-like receptor 1; assay: Antagonist activity at CMKLR1 (unknown origin); outline: as §1
[10] = molecular target: C-C chemokine receptor type 5 (Homo sapiens, UniProt P51681); assay: Agonist activity at CCR5 (unknown origin); outline: as §1
Brain = assay: Dose normalized AUC (0 to 7 hrs) in Han-Wistar SOA rat model brain at 2 mg/kg administered via oral gavage by UPLC/MS/MS analysis; format: ADME, organism-based; details: in vivo; outline: as §2
[11] = molecular target: T1, C-C chemokine receptor type 9; assay: Antagonist activity at CCR9 (unknown origin); outline: as §1
[12] = Oral bioavailability in dog at 1.29 mg/kg measured up to 4 hrs after dose; format: ADME, organism-based, Canis lupus familiaris; details: in vivo
[13] = molecular target: T2, C-C chemokine receptor type 8; assay: Agonist activity at CCR8 (unknown origin); outline: as §1
Rattus norvegicus = assay: Antiinflammatory activity in Wistar rat air pouch model assessed as inhibition of carrageenan-induced neutrophil infiltration administered po bid starting from day 3 post air reinflation at 4 hrs post carrageenan induction measured on day 6 post last dose; format: functional, organism-based
Outline: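 Male Wistar rats aged 8–10 weeks received 20 mL air, then 10 mL re-inflations on days 3 and 6. Oral dosing of vehicle or 1, 3 or 10 mg/kg BID ran from day 3, given on day 6 just before re-inflation and 1 mL 2% carrageenan. Pouch lavage (4 mL PBS) was taken at 4 h, and neutrophils were counted on Giemsa-stained cytospins as % of vehicle.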

[14] = Clearance in Wistar rat blood at 0.98 mg/kg, iv measured up to 4 hrs post dose; format: ADME, organism-based
Canis familiaris [15] = assay: Dose normalized AUC (0 to infinity) in dog at 1.29 mg/kg, po measured up to 4 hrs post dose; format: ADME, organism-based, Canis lupus familiaris; details: in vivo
[16] = molecular target: T3, C-X-C chemokine receptor type 6; assay: Agonist activity at CXCR6 (unknown origin); outline: as §1
Canis familiaris [17] = assay: Dose normalized AUC (0 to infinity) in dog at 0.85 mg/kg, iv measured up to 4 hrs post dose; format: ADME, organism-based, Canis lupus familiaris; details: in vivo
[18] = Fraction unbound in Han-Wistar SOA rat model brain at 2 mg/kg administered via oral gavage by UPLC/MS/MS analysis; format: ADME, organism-based
[19] = molecular target: T5, C-X-C chemokine receptor type 5 (Homo sapiens, UniProt P32302); assay: Antagonist activity at CXCR5 (unknown origin); outline: as §1
[20] = Volume of distribution at steady state in dog at 0.85 mg/kg, iv measured up to 4 hrs post dose; format: ADME, organism-based, Canis lupus familiaris; details: in vivo, read-out: Vdss
[21] = molecular target: T6, C-X-C chemokine receptor type 2 (Homo sapiens, UniProt P25025); assay: Antagonist activity at TEV protease cleavage site linked GAL4-VP16-fused recombinant human CXCR2 expressed in cells assessed as inhibition of […] human CXCL1-stimulated beta-arrestin recruitment by CCF4-AM-fluorescence based FRET assay; format: cell-based; details: read-out: IC50
T6 sequence (P25025 whole entry): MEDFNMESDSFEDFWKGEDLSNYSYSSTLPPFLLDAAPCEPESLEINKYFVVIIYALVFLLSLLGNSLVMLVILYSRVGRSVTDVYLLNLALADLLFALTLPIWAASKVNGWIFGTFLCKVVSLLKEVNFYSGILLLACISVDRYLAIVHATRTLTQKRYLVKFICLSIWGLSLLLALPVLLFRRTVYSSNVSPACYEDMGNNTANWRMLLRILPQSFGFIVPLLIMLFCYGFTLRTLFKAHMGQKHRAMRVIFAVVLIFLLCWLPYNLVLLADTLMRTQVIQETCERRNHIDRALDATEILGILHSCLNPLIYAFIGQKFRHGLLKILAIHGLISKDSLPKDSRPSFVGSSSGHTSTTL
Outline: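 Stable cell line expressing recombinant human CXCR2 linked to a TEV site and Gal4-VP16. Cells were starved 24 h at 37 °C, 5% CO2, then resuspended at ~200,000 cells/mL. They were given compound in DMSO (concentration-response), stimulated with 80 nM hCXCL1 and incubated overnight at 37 °C. CCF4-AM substrate was then added for 2 h at RT in the dark.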

[22] = molecular target: C-X-C chemokine receptor type 3 (Homo sapiens, UniProt P49682); assay: Agonist activity at CXCR3 (unknown origin); outline: as §1
[23] = molecular target: T5, C-X-C chemokine receptor type 5; assay: Agonist activity at CXCR5 (unknown origin); outline: as §1
[24] = molecular target: C-X-C chemokine receptor type 4 (Homo sapiens, UniProt P61073); assay: Antagonist activity at CXCR4 (unknown origin); outline: as §1
[25] = Efflux ratio of passive permeability in MDCK2-MDR1 cells transduced with BacMam2-BCRP at 3 uM after 90 mins by Transwell assay; format: ADME, cell-based, Canis lupus familiaris, MDCK-MDR1; details: dog
Outline: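 MDCKII-MDR1 cells transduced with BacMam2-BCRP in Transwells. Compound at 3 μM was measured in duplicate, A→B and B→A, after 90 min, with and without 5 μM GF120918. ER = B→A/A→B permeability without inhibitor. System qualified with amprenavir and dantrolene ERs.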

[26] = Unbound brain-to-blood concentration ratio in Han-Wistar SOA rat model at 2 mg/kg administered via oral gavage by UPLC/MS/MS analysis; format: ADME, organism-based; details: read-out: K(p,uu,brain); outline: as §3
[27] = Tmax in Wistar rat at 2.41 mg/kg, po measured up to 4 hrs post dose; format: ADME, organism-based; details: in vivo

T1 sequence (P51686 whole entry): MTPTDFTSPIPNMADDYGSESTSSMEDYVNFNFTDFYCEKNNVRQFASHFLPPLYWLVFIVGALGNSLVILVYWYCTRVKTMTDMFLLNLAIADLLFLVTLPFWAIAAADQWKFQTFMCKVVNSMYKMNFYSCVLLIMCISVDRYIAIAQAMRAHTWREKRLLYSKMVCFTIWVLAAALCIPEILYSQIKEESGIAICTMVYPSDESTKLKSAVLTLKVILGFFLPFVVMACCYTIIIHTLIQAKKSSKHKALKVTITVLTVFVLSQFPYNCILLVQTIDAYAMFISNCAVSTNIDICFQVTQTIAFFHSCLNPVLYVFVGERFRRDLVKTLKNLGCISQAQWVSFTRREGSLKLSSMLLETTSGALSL
T5 sequence (P32302 whole entry): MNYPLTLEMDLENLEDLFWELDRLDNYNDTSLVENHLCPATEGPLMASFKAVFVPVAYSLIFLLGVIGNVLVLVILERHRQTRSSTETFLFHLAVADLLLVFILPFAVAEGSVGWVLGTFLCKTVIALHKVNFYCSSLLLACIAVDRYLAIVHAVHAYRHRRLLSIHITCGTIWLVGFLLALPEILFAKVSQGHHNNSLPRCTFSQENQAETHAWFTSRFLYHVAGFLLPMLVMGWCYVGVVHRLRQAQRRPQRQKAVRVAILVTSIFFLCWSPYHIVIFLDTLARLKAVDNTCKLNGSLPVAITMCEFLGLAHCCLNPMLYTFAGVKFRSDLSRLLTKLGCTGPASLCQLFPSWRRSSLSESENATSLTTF
T3 sequence (O00574 whole entry): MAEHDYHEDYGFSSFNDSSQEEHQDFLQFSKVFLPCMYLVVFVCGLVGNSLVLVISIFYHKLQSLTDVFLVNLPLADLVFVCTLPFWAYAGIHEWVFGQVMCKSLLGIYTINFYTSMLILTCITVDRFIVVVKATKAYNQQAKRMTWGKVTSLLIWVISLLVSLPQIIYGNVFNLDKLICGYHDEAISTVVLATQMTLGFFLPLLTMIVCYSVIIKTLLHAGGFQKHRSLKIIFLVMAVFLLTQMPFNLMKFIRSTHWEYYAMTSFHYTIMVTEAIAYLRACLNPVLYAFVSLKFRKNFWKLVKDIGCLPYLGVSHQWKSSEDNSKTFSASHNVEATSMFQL
T2 sequence (P51685 whole entry): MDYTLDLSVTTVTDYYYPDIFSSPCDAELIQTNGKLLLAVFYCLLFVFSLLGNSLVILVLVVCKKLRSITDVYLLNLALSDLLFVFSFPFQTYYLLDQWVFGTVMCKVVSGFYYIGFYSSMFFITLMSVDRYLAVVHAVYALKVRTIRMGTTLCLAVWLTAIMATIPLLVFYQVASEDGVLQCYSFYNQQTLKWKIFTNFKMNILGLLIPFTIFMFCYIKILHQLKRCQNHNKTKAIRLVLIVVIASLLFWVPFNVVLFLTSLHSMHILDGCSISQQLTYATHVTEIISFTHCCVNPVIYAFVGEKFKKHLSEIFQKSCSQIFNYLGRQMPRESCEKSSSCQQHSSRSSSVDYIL
T4 sequence (Q99788 whole entry): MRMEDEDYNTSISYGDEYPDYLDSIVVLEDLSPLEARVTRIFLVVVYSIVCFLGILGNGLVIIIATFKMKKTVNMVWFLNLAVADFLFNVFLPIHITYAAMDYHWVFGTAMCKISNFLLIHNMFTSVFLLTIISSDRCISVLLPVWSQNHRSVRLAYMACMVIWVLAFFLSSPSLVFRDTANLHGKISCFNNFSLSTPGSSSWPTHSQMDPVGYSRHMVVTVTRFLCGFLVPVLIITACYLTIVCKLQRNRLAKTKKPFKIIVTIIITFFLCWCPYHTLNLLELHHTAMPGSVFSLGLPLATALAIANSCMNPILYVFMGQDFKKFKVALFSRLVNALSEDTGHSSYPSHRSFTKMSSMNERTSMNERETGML
Chain of C-X-C chemokine receptor type 4 (P61073 whole entry): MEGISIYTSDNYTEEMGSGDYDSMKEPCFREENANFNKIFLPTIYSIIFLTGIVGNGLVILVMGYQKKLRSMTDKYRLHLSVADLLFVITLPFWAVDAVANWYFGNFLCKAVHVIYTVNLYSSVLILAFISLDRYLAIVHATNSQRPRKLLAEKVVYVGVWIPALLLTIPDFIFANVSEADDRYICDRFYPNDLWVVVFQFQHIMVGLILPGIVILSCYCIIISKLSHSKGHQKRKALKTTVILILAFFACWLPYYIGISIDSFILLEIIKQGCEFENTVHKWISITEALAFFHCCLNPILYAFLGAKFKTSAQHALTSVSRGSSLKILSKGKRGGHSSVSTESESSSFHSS
Chain of C-X-C chemokine receptor type 3 (P49682 whole entry): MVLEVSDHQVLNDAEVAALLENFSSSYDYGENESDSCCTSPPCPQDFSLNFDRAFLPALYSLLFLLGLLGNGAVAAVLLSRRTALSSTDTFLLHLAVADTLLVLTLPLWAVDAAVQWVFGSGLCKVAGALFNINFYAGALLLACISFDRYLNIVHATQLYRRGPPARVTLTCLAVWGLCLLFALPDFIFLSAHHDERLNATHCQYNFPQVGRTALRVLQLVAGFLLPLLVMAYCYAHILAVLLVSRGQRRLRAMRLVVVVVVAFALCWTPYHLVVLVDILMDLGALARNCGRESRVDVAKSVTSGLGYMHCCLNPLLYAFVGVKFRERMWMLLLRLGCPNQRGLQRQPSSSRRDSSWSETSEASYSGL
Chain of C-C chemokine receptor type 5 (P51681 whole entry): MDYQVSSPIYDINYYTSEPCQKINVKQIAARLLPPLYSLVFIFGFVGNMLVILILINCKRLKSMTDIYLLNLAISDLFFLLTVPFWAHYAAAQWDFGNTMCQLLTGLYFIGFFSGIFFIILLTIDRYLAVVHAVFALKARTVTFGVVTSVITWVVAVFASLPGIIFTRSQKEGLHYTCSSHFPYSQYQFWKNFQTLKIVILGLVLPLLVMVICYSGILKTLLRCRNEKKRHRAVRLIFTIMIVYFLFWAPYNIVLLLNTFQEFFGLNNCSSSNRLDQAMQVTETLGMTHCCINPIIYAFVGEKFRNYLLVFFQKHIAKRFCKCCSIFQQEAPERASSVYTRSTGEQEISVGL

Q: Which EC50 [1] does the source give for `CC1=CCC[C@H]1NC(=O)Nc1ccc(Cl)c(S(=O)(=O)[C@@]2(C)CCOC2)c1O` here?
A: > 10 µM

Q: What about the IC50 [2] of the same compound?
A: > 10 µM

Q: And the AUC/dose (Blood)?
A: 651 ng·h/mL/mg/kg

Q: What about the IC50 [3] of the same compound?
A: > 10 µM

Q: And the Cmax [4]?
A: 452 ng/mL

Q: And the EC50 (Chemerin-like receptor 1 [5])?
A: > 10 µM

Q: And the Kp [6]?
A: 0.14

Q: What about the fraction unbound [7] of the same compound?
A: 0.027

Q: What about the clearance [8] of the same compound?
A: 5.6 mL/min/kg

Q: What about the IC50 (Chemerin-like receptor 1 [9]) of the same compound?
A: > 10 µM

Q: What about the EC50 [10] of the same compound?
A: > 10 µM

Q: And the AUC/dose (Brain)?
A: 87.7 ng·h/g/mg/kg

Q: And the IC50 [11]?
A: > 10 µM

Q: And the bioavailability [12]?
A: 76%

Q: What about the EC50 [13] of the same compound?
A: > 10 µM

Q: And the inhibition (Rattus norvegicus)?
A: Dose-dependent effect

Q: What about the clearance [14] of the same compound?
A: 9.1 mL/min/kg

Q: And the AUC/dose (Canis familiaris [15])?
A: 2298 ng·h/mL/mg/kg

Q: What about the EC50 [16] of the same compound?
A: > 10 µM

Q: What about the AUC/dose (Canis familiaris [17]) of the same compound?
A: 2996 ng·h/mL/mg/kg

Q: And the fraction unbound [18]?
A: 0.123

Q: What about the IC50 [19] of the same compound?
A: > 10 µM

Q: And the Vd [20]?
A: 0.88 L/kg

Q: And the IC50 [21]?
A: 0.0052 µM

Q: What about the EC50 [22] of the same compound?
A: > 10 µM

Q: And the EC50 [23]?
A: > 10 µM

Q: And the IC50 [24]?
A: > 10 µM

Q: And the efflux ratio at 1.5 h, 3 µM [25]?
A: 2

Q: And the Kp uu [26]?
A: 0.63

Q: What about the Tmax [27] of the same compound?
A: 1 h
